Key:
Plasmodium berghei [1] = experiment: Antimalarial activity against Plasmodium berghei infected in Swiss Webster mouse assessed as mouse survival rate at 11 mg/kg administered once daily via oral gavage for 4 consecutive days beginning 1 hr after infection measured on day 4 post infection relative to control; format: functional
Method in brief: (§1)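 P. berghei-infected erythrocytes taken from a previously infected mouse were injected intraperitoneally. Oral dosing, once daily for 4 consecutive days, began 1 h after infection, in polyethylene glycol 300/propylene glycol/water (55/25/20 by weight). Chloroquine at 30 mg/kg was the positive control, with a vehicle-only group. Percent survival was recorded daily from day 4 to day 20.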

Plasmodium berghei [2] = experiment: Antimalarial activity against Plasmodium berghei infected in Swiss Webster mouse assessed as mouse survival rate at 100 mg/kg administered once daily via oral gavage for 4 consecutive days beginning 1 hr after infection measured on day 4 post infection relative to control; format: functional
Method in brief: (§2)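 Mice given an intraperitoneal injection of P. berghei-infected erythrocytes taken from a previously infected animal. Oral dosing once daily for 4 consecutive days, starting 1 h after infection. Vehicle: polyethylene glycol 300/propylene glycol/water (weight ratio 55/25/20). Percent survival recorded daily from day 4 to day 20. Chloroquine 30 mg/kg and vehicle-only groups served as controls.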

Plasmodium berghei [3] = experiment: Antimalarial activity against Plasmodium berghei infected in Swiss Webster mouse assessed as mouse survival rate at 1.2 mg/kg administered once daily via oral gavage for 4 consecutive days beginning 1 hr after infection measured on day 4 post infection relative to control; format: functional; method in brief: as §2
Plasmodium berghei [4] = experiment: Antimalarial activity against Plasmodium berghei infected in Swiss Webster mouse assessed as mouse survival rate at 1.2 mg/kg administered once daily via oral gavage for 4 consecutive days beginning 1 hr after infection measured on day 5 post infection relative to control; format: functional; method in brief: as §2
Plasmodium berghei [5] = experiment: Antimalarial activity against Plasmodium berghei infected in Swiss Webster mouse assessed as mouse survival rate at 33 mg/kg administered once daily via oral gavage for 4 consecutive days beginning 1 hr after infection measured on day 7 post infection relative to control; format: functional; method in brief: as §1
Plasmodium berghei [6] = experiment: Antimalarial activity against Plasmodium berghei infected in Swiss Webster mouse assessed as mouse survival rate at 11 mg/kg administered once daily via oral gavage for 4 consecutive days beginning 1 hr after infection measured on day 6 post infection relative to control; format: functional; method in brief: as §1
Plasmodium berghei [7] = experiment: Antimalarial activity against Plasmodium berghei infected in Swiss Webster mouse assessed as mouse survival rate at 33 mg/kg administered once daily via oral gavage for 4 consecutive days beginning 1 hr after infection measured on day 4 post infection relative to control; format: functional; method in brief: as §1
Plasmodium berghei [8] = experiment: Antimalarial activity against Plasmodium berghei infected in Swiss Webster mouse assessed as mouse survival rate at 100 mg/kg administered once daily via oral gavage for 4 consecutive days beginning 1 hr after infection measured on day 10 post infection relative to control; format: functional; method in brief: as §2
Plasmodium berghei [9] = experiment: Antimalarial activity against Plasmodium berghei infected in Swiss Webster mouse assessed as mouse survival rate at 100 mg/kg administered once daily via oral gavage for 4 consecutive days beginning 1 hr after infection measured on day 7 post infection relative to control; format: functional; method in brief: as §2
Plasmodium berghei [10] = experiment: Antimalarial activity against Plasmodium berghei infected in Swiss Webster mouse assessed as mouse survival rate at 3.7 mg/kg administered once daily via oral gavage for 4 consecutive days beginning 1 hr after infection measured on day 5 post infection relative to control; format: functional; method in brief: as §1
Plasmodium berghei [11] = experiment: Antimalarial activity against Plasmodium berghei infected in Swiss Webster mouse assessed as mouse survival rate at 33 mg/kg administered once daily via oral gavage for 4 consecutive days beginning 1 hr after infection measured on day 6 post infection relative to control; format: functional; method in brief: as §1
Plasmodium berghei [12] = experiment: Antimalarial activity against Plasmodium berghei infected in Swiss Webster mouse assessed as mouse survival rate at 3.7 mg/kg administered once daily via oral gavage for 4 consecutive days beginning 1 hr after infection measured on day 6 post infection relative to control; format: functional; method in brief: as §1
Plasmodium berghei [13] = experiment: Antimalarial activity against Plasmodium berghei infected in Swiss Webster mouse assessed as mouse survival rate at 3.7 mg/kg administered once daily via oral gavage for 4 consecutive days beginning 1 hr after infection measured on day 7 post infection relative to control; format: functional; method in brief: as §1
Plasmodium berghei [14] = experiment: Antimalarial activity against Plasmodium berghei infected in Swiss Webster mouse assessed as mouse survival rate at 0.4 mg/kg administered once daily via oral gavage for 4 consecutive days beginning 1 hr after infection measured on day 7 post infection relative to control; format: functional; method in brief: as §2
Plasmodium berghei [15] = experiment: Antimalarial activity against Plasmodium berghei infected in Swiss Webster mouse assessed as mouse survival rate at 33 mg/kg administered once daily via oral gavage for 4 consecutive days beginning 1 hr after infection measured on day 8 post infection relative to control; format: functional; method in brief: as §1
Plasmodium berghei [16] = experiment: Antimalarial activity against Plasmodium berghei infected in Swiss Webster mouse assessed as mouse survival rate at 0.4 mg/kg administered once daily via oral gavage for 4 consecutive days beginning 1 hr after infection measured on day 6 post infection relative to control; format: functional; method in brief: as §2
Plasmodium berghei [17] = experiment: Antimalarial activity against Plasmodium berghei infected in Swiss Webster mouse assessed as mouse survival rate at 0.4 mg/kg administered once daily via oral gavage for 4 consecutive days beginning 1 hr after infection measured on day 4 post infection relative to control; format: functional; method in brief: as §2
[18] = Metabolic stability in human hepatocytes at 22 uM after 44 hrs; format: ADME, cell-based, Hepatocyte
Plasmodium berghei [19] = experiment: Antimalarial activity against Plasmodium berghei infected in Swiss Webster mouse assessed as mouse survival rate at 0.1 mg/kg administered once daily via oral gavage for 4 consecutive days beginning 1 hr after infection measured on day 4 post infection relative to control; format: functional; method in brief: as §2
Plasmodium berghei [20] = experiment: Antimalarial activity against Plasmodium berghei infected in Swiss Webster mouse assessed as mouse survival rate at 100 mg/kg administered once daily via oral gavage for 4 consecutive days beginning 1 hr after infection measured on day 14 post infection relative to control; format: functional; method in brief: as §2
Plasmodium berghei [21] = experiment: Antimalarial activity against Plasmodium berghei infected in Swiss Webster mouse assessed as mouse survival rate at 100 mg/kg administered once daily via oral gavage for 4 consecutive days beginning 1 hr after infection measured on day 12 post infection relative to control; format: functional; method in brief: as §2
Plasmodium falciparum = experiment: Antimalarial activity against Plasmodium falciparum 3D7 0087/N9 infected in NOD/SCID IL2R gamma null mouse assessed as reduction in parasitemia administered once daily via oral gavage for 4 consecutive days measured on day 4 post infection; format: functional; settings: 3D7 0087/N9, po, 96 h
Method in brief: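 Human-erythrocyte-engrafted NODscidIL2Rγnull mice carrying P. falciparum Pf3D70087/N9 in peripheral blood; compound given orally once daily for four consecutive days.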

[22] = Metabolic stability in rat hepatocytes at 22 uM after 44 hrs; format: ADME, cell-based, Hepatocyte
Plasmodium berghei [23] = experiment: Antimalarial activity against Plasmodium berghei infected in Swiss Webster mouse assessed as mouse survival rate at 33 mg/kg administered once daily via oral gavage for 4 consecutive days beginning 1 hr after infection measured on day 14 post infection relative to control; format: functional; method in brief: as §1
Plasmodium berghei [24] = experiment: Antimalarial activity against Plasmodium berghei infected in Swiss Webster mouse assessed as mouse survival rate at 33 mg/kg administered once daily via oral gavage for 4 consecutive days beginning 1 hr after infection measured on day 13 post infection relative to control; format: functional; method in brief: as §1
Plasmodium berghei [25] = experiment: Antimalarial activity against Plasmodium berghei infected in Swiss Webster mouse assessed as mouse survival rate at 0.1 mg/kg administered once daily via oral gavage for 4 consecutive days beginning 1 hr after infection measured on day 5 post infection relative to control; format: functional; method in brief: as §2
Plasmodium berghei [26] = experiment: Antimalarial activity against Plasmodium berghei infected in Swiss Webster mouse assessed as mouse survival rate at 11 mg/kg administered once daily via oral gavage for 4 consecutive days beginning 1 hr after infection measured on day 8 post infection relative to control; format: functional; method in brief: as §1

Compound	survival at 11 mg/kg (Plasmodium berghei [1]) [%]	survival at 100 mg/kg (Plasmodium berghei [2]) [%]	survival at 1.2 mg/kg (Plasmodium berghei [3]) [%]	survival at 1.2 mg/kg (Plasmodium berghei [4]) [%]	survival at 33 mg/kg (Plasmodium berghei [5]) [%]	survival at 11 mg/kg (Plasmodium berghei [6]) [%]	survival at 33 mg/kg (Plasmodium berghei [7]) [%]	survival at 100 mg/kg (Plasmodium berghei [8]) [%]	survival at 100 mg/kg (Plasmodium berghei [9]) [%]	survival at 3.7 mg/kg (Plasmodium berghei [10]) [%]	survival at 33 mg/kg (Plasmodium berghei [11]) [%]	survival at 3.7 mg/kg (Plasmodium berghei [12]) [%]	survival at 3.7 mg/kg (Plasmodium berghei [13]) [%]	survival at 0.4 mg/kg (Plasmodium berghei [14]) [%]	survival at 33 mg/kg (Plasmodium berghei [15]) [%]	survival at 0.4 mg/kg (Plasmodium berghei [16]) [%]	survival at 0.4 mg/kg (Plasmodium berghei [17]) [%]	Stability [18]	survival at 100 mg/kg (Plasmodium berghei [20]) [%]	survival at 100 mg/kg (Plasmodium berghei [21]) [%]	also measured
Cc1c(Oc2cnc(C(=O)NCCO)cn2)ccc2c1B(O)OC2	100	100	100	100	0	100	100	0	80	100	100	100	0								
Cc1c(Oc2cnc(C(=O)N[C@@H](CO)CC(F)(F)F)cn2)ccc2c1B(O)OC2	100	100	100	100	100	100	100	100	100	100	100	100	0	0	100	100	100				
Cc1c(Oc2cnc(C(=O)N3CC(O)(C4CC4)C3)cn2)ccc2c1B(O)OC2	100	100	100	100	100	100	100	100	100	100	100	100	0	0	100	100	100	Stable	0	100	survival at 0.1 mg/kg (Plasmodium berghei [19]): 100%; ED90 (Plasmodium falciparum): < 5 mg/kg; Stability [22]: Stable; survival at 33 mg/kg (Plasmodium berghei [23]): 0%; survival at 33 mg/kg (Plasmodium berghei [24]): 40%; survival at 0.1 mg/kg (Plasmodium berghei [25]): 100%
Cc1c(Oc2cnc(C(=O)NC(C)CO)cn2)ccc2c1B(O)OC2 (stereo not given)	100	100			100	40	100	40	100		100				0					0	survival at 11 mg/kg (Plasmodium berghei [26]): 0%
CCC[C@H](CO)NC(=O)c1cnc(Oc2ccc3c(c2C)B(O)OC3)cn1	100	100	100	100	100	100	100	100	100	100	100	100	0		100				0	20	ED90 (Plasmodium falciparum): 2.5 mg/kg
CCCC1(O)CN(C(=O)c2cnc(Oc3ccc4c(c3C)B(O)OC4)cn2)C1	100	100	100	100	100	100	100	100	100	100	100	100	0	0	100	100	100	Stable	80	100	survival at 0.1 mg/kg (Plasmodium berghei [19]): 100%; Stability [22]: Stable; survival at 33 mg/kg (Plasmodium berghei [23]): 0%; survival at 11 mg/kg (Plasmodium berghei [26]): 80%; survival at 33 mg/kg (Plasmodium berghei [24]): 100%; survival at 0.1 mg/kg (Plasmodium berghei [25]): 100%
